Reference: ChEMBL document CHEMBL4725388, “Characterization of Aminobenzylphenols as Protein Disulfide Isomerase Inhibitors in Glioblastoma Cell Lines” (J Med Chem, 2020)
The source made the active and inactive calls. The calls are words filed in the database; no cut-off is given here.

Assays:
[1] = biological target: T1, Protein disulfide-isomerase (Homo sapiens, UniProt P07237); experiment: Binding affinity to recombinant human wild-type N-terminal His-tagged PDIA1 expressed in Escherichia coli strain BL21(DE3) assessed as adduct formation at 100 uM measured after 30 mins in presence of DTT by Q-TOF MS analysis
Outline: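 Recombinant PDI at 10 μM incubated 30 min with 100 μM compound and 100 μM DTT before injection; adducts detected by quadrupole time-of-flight mass spectrometry.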
Target sequence in this assay (P07237 18-508 limits assumed): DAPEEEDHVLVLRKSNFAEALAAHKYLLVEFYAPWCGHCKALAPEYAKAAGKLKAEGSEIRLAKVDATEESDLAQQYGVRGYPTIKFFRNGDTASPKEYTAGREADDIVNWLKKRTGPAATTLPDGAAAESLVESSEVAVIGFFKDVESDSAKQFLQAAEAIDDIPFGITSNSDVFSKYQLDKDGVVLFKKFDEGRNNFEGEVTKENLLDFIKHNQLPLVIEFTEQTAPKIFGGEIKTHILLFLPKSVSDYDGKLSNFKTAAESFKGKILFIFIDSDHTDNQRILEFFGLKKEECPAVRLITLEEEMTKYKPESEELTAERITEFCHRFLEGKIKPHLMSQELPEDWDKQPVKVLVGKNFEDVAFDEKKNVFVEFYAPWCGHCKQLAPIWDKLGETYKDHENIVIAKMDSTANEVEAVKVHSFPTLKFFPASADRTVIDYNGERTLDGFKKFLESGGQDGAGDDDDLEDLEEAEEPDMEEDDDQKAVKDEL

[2] = biological target: T1, Protein disulfide-isomerase; experiment: Inhibition of recombinant human wild-type N-terminal His-tagged PDIA1 expressed in Escherichia coli strain BL21(DE3) at 1.1 to 90 uM using bovine insulin as substrate preincubated for 1 hr followed by substrate addition in presence of glutathione; conditions: dose microM 1.1-90, time 1.0 hrs
Target sequence in this assay (P07237 18-508 limits assumed): as above

[3] = species: Homo sapiens; experiment: Binding affinity to recombinant human wild-type N-terminal His-tagged PDIA1 C53S mutant expressed in Escherichia coli strain BL21(DE3) assessed as adduct formation at 100 uM measured after 30 mins in presence of DTT by Q-TOF MS analysis
[4] = test system: U-87 MG; experiment: Inhibition of colony formation in BSO-treated human U-87 MG cells at 0.3 to 30 uM measured after 10 to 14 days by crystal violet staining based assay; format: functional, cell-based; conditions: U-87MG ATCC, dose microM 0.3-30, time day 10-14
Outline: (§1)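 U-87 MG cells pretreated with BSO for 24 hours before compound addition; read-out by colony formation assay.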

[5] = biological target: T1, Protein disulfide-isomerase; experiment: Inhibition of recombinant human wild-type N-terminal His-tagged PDIA1 expressed in Escherichia coli strain BL21(DE3) at 40 uM using bovine insulin as substrate preincubated for 1 hr followed by substrate addition relative to control
Target sequence in this assay (P07237 18-508 limits assumed): as above

[6] = test system: U-87 MG; experiment: Cytotoxicity against human U-87 MG cells assessed as growth inhibition at 30 uM measured after 72 hrs by MTT assay relative to control; format: functional, U-87MG ATCC; conditions: read-out: GI
Outline: (§2)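 Single-concentration screen: percent inhibition of cell growth at 30 μM in U-87 MG and MIA PaCa-2 cells by MTT.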

[7] = test system: MIA PaCa-2; experiment: Cytotoxicity against human MIA PaCa-2 cells assessed as growth inhibition at 30 uM measured after 72 hrs by MTT assay relative to control; format: functional; conditions: read-out: GI; outline: as §2
[8] = biological target: T1, Protein disulfide-isomerase; experiment: Inhibition of recombinant human wild-type N-terminal His-tagged PDIA1 expressed in Escherichia coli strain BL21(DE3) using bovine insulin as substrate preincubated for 1 hr followed by substrate addition
Outline: (§3)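 IC50 from dose-response curves; PDI reductase assay for enzyme, MTT in U-87 MG cells for cytotoxicity; mean ± SD of at least three independent experiments.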
Target sequence in this assay (P07237 whole entry): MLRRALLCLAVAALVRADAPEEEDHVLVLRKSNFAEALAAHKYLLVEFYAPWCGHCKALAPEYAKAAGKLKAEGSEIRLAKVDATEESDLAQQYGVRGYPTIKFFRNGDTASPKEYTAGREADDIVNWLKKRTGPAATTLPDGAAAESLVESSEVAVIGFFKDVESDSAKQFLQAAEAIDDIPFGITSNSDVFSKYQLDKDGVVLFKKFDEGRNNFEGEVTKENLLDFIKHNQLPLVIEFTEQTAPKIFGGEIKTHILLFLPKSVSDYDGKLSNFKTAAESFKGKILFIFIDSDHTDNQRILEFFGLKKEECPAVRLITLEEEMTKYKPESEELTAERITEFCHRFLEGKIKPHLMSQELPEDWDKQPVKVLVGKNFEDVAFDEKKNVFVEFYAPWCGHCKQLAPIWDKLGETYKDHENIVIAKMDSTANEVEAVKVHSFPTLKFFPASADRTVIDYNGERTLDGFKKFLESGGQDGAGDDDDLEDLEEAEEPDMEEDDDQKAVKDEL

[9] = test system: Protein disulfide-isomerase (Homo sapiens), P07237 [H256A]; experiment: Inhibition of recombinant human wild-type N-terminal His-tagged PDIA1 H256A mutant expressed in Escherichia coli strain BL21(DE3) using bovine insulin as substrate preincubated for 1 hr followed by substrate addition
Protein disulfide-isomerase (Homo sapiens), P07237 [H256A], sequence (P07237 whole entry H256A): as the sequence (P07237 whole entry) above, with H256A counted along it

[10] = test system: U-87 MG; experiment: Cytotoxicity against human U-87 MG cells assessed as growth inhibition measured after 72 hrs by MTT assay; format: functional, cell-based, U-87MG ATCC; outline: as §3
[11] = biological target: T1, Protein disulfide-isomerase; experiment: Binding affinity to recombinant human wild-type N-terminal His-tagged PDIA1 expressed in Escherichia coli strain BL21(DE3) assessed as change in melting temperature at 100 uM by ROX dye based thermal shift assay
Target sequence in this assay (P07237 18-508 limits assumed): as the sequence (P07237 18-508 limits assumed) above

[12] = biological target: T1, Protein disulfide-isomerase; experiment: Inhibition of recombinant human wild-type N-terminal His-tagged PDIA1 expressed in Escherichia coli strain BL21(DE3) assessed as ratio of Kinact to Ki using bovine insulin as substrate preincubated for 5 to 60 mins followed by substrate addition; conditions: time min 5-60
Outline: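 Activity measured in PDI reductase assay (insulin substrate, absorbance followed over time) at several inhibitor concentrations and preincubation times of 5 to 60 minutes; kinact/KI derived from concentration- and time-dependent inhibition curves.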
Target sequence in this assay (P07237 18-508 limits assumed): as above

[13] = biological target: T1, Protein disulfide-isomerase; experiment: Displacement of PACMA57 from recombinant human wild-type N-terminal His-tagged PDIA1 expressed in Escherichia coli strain BL21(DE3) at 100 uM measured after overnight incubation by gel-based imaging analysis
Target sequence in this assay (P07237 18-508 limits assumed): as above

[14] = biological target: T1, Protein disulfide-isomerase; experiment: Irreversible inhibition of recombinant human wild-type N-terminal His-tagged PDIA1 expressed in Escherichia coli strain BL21(DE3) at 400 uM using bovine insulin as substrate preincubated for 30 mins followed by 100-fold dilution substrate addition further incubated for 1 hr and subsequent substrate addition; conditions: time 1.5 hrs
[15] = biological target: T1, Protein disulfide-isomerase; experiment: Displacement of ANS from recombinant human wild-type N-terminal His-tagged PDIA1 expressed in Escherichia coli strain BL21(DE3) at 100 uM measured after 1 hr by fluorescence assay
[16] = biological target: T1, Protein disulfide-isomerase; experiment: Inhibition of recombinant human wild-type N-terminal His-tagged PDIA1 expressed in Escherichia coli strain BL21(DE3) at 10 uM using bovine insulin as substrate preincubated for 1 hr followed by substrate addition in presence of N-acetyl cysteine
Outline: (§4)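 Compound incubated with N-acetyl cysteine before addition to the PDI reductase assay with PDIA1, at a final compound concentration of 10 μM.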

[17] = biological target: T1, Protein disulfide-isomerase; experiment: Inhibition of recombinant human wild-type N-terminal His-tagged PDIA1 expressed in Escherichia coli strain BL21(DE3) at 10 uM using bovine insulin as substrate preincubated for 1 hr followed by substrate addition in presence of glutathione
Outline: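 Glutathione added to the PDI reaction buffer before 10 μM compound; screening done with 5 mM GSH, reductase assay DTT at 500 μM.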

[18] = biological target: T1, Protein disulfide-isomerase; experiment: Inhibition of recombinant human wild-type N-terminal His-tagged PDIA1 expressed in Escherichia coli strain BL21(DE3) at 10 uM using bovine insulin as substrate […]; outline: as §4
[19] = test system: U-87 MG; experiment: Inhibition of colony formation in BSO-treated human U-87 MG cells at 0.3 to 3 uM measured after 10 to 14 days by crystal violet staining based assay; format: functional, cell-based; conditions: U-87MG ATCC, dose microM 0.3-3, time day 10-14; outline: as §1
[20] = biological target: T1, Protein disulfide-isomerase; experiment: Binding affinity to recombinant human wild-type N-terminal His-tagged PDIA1 expressed in Escherichia coli strain BL21(DE3) assessed as increase in protein mass at 100 uM measured after 30 mins in presence of GSTO1 and GRP78 by Q-TOF MS analysis relative to control
Outline: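 100 μM compound incubated 30 min with a mix of 10 μM PDI, 10 μM GSTO1 and 10 μM GRP78 (GRP78 as non-specific binding control); protein masses read by QTOF MS before/after.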

[21] = test system: U-87 MG; experiment: Inhibition of colony formation in BSO-treated human U-87 MG cells at 0.3 to 10 uM measured after 10 to 14 days by crystal violet staining based assay; format: functional, cell-based; conditions: U-87MG ATCC, dose microM 0.3-10, time day 10-14; outline: as §1
[22] = biological target: T1, Protein disulfide-isomerase; experiment: Inhibition of recombinant human wild-type N-terminal His-tagged PDIA1 expressed in Escherichia coli strain BL21(DE3) at 10 uM using bovine insulin as substrate preincubated for 1 hr followed by substrate addition in absence of glutathione

## Oc1c(C(c2ccc(F)cc2)N2CCN(C(c3ccc(F)cc3)c3ccc4cncnc4c3O)CC2)ccc2cncnc12 (stereo not drawn)
[1]
  Activity: Active
[2]
  inhibition: Active
[3]
  Activity: Active
[4]
  inhibition: Active

## COc1ccc(C(c2cc3c(cc2O)OCO3)N2CCOCC2)cc1OC (stereo not drawn)
[5]
  inhibition: 50%
[6]
  inhibition of growth at 30 µM: > 40%
[7]
  inhibition of growth at 30 µM: > 40%
[8]
  IC50: 0.3 µM
[9]
  inhibition: Active
[10]
  IC50: 18.3 µM
[11]
  ΔTm: -0.36 °C
[12]
  Ratio: 2.6 10^3/M/s
[13]
  inhibition: Active
[14]
  inhibition: Active
[15]
  inhibition: inactive
[16]
  inhibition: inactive
[17]
  inhibition: inactive
[18]
  inhibition: Active
[19]
  inhibition: Active

## C#CC(=O)N(c1ccc(OC)cc1OC)C(C(=O)NCC(=O)OCC)c1cccs1 (stereo not drawn)
[11]
  ΔTm: 0.18 °C
[12]
  Ratio: 2 10^2/M/s
[16]
  inhibition: inactive
[17]
  inhibition: inactive

## COC(=O)C1(C)c2[nH]c3ccccc3c2CCN1C(=O)CCl (stereo not drawn)
[12]
  Ratio: 1.7 10^2/M/s

## COc1cccc(C(c2cc3c(cc2O)OCO3)N2CCOCC2)c1OC (stereo not drawn)
[6]
  inhibition of growth at 30 µM: 66%
[8]
  IC50: 1.06 µM
[10]
  IC50: 32 µM
[1]
  Activity: Active
[20]
  fold change (FC): 2
[14]
  inhibition: inactive

## Oc1c(C(Nc2ccccn2)c2ccc(Cl)cc2)ccc2cccnc12 (stereo not drawn)
[5]
  inhibition: 50%
[6]
  inhibition of growth at 30 µM: > 40%
[7]
  inhibition of growth at 30 µM: > 40%
[8]
  IC50: 0.17 µM
[9]
  inhibition: Active
[10]
  IC50: 10.6 µM
[11]
  ΔTm: -0.05 °C
[14]
  inhibition: inactive
[15]
  inhibition: inactive
[16]
  inhibition: inactive
[17]
  inhibition: inactive
[18]
  inhibition: Active
[21]
  inhibition: Active

## Oc1c(C(c2ccc(F)cc2)N2CCNCC2)ccc2cncnc12 (stereo not drawn)
[8]
  IC50: 1.2 µM
[1]
  Activity: Active
[17]
  inhibition: 44%
[22]
  inhibition: 100%
[3]
  Activity: Active
[4]
  inhibition: inactive

## CN(C)c1ccc(C(Nc2ncccn2)c2cc3c(cc2O)OCO3)cc1 (stereo not drawn)
[17]
  inhibition: 64%
[22]
  inhibition: 88%

## Oc1cc2c(cc1C(c1ccc(F)cc1)N1CCCCC1)CCC2 (stereo not drawn)
[8]
  IC50: > 30 µM
[20]
  Activity: inactive
[13]
  inhibition: inactive

## O=[N+]([O-])c1ccc(NC(c2ccccc2)c2ccc3cccnc3c2O)cc1 (stereo not drawn)
[8]
  IC50: 0.15 µM
[10]
  IC50: > 10 µM

## N#Cc1cccc(/C=C/C(=O)c2ccc(O)cc2)c1
[11]
  ΔTm: 1.55 °C
[15]
  inhibition: Active
[16]
  inhibition: inactive
[17]
  inhibition: inactive

## Cc1ccnc(NC(c2ccccc2F)c2ccc3cccnc3c2O)c1 (stereo not drawn)
[8]
  IC50: 0.88 µM
[10]
  IC50: 13.1 µM

## COc1cccc(C(c2cc3c(cc2O)OCO3)N2CCCC2)c1O (stereo not drawn)
[8]
  IC50: 1.65 µM
[10]
  IC50: > 10 µM

## O=C(O)c1ccc(NC(c2ccccc2)c2ccc3cccnc3c2O)cc1 (stereo not drawn)
[8]
  IC50: 0.3 µM
[10]
  IC50: > 10 µM

## CCOC(=O)c1ccccc1NC(c1ccccc1)c1ccc2cccnc2c1O (stereo not drawn)
[8]
  IC50: < 0.2 µM
[10]
  IC50: > 10 µM

## Cc1ccnc(NC(c2ccccc2)c2ccc3cccnc3c2O)c1 (stereo not drawn)
[8]
  IC50: < 0.2 µM
[10]
  IC50: > 10 µM

## Cc1ccnc(NC(c2cc(C)ccc2C)c2ccc3cccnc3c2O)c1 (stereo not drawn)
[8]
  IC50: > 40 µM
[10]
  IC50: > 10 µM

## Oc1c(C(c2ccc(F)cc2)N2CCCCC2)ccc2cccnc12 (stereo not drawn)
[6]
  inhibition of growth at 30 µM: 54%
[8]
  IC50: 0.69 µM
[10]
  IC50: 37 µM

## Cc1ccnc(NC(c2ccc3cccnc3c2O)c2c(Cl)cccc2Cl)c1 (stereo not drawn)
[8]
  IC50: > 40 µM
[10]
  IC50: 7.2 µM

## Oc1cc2c(cc1C(c1ccc3c(c1)OCO3)N1CCCCC1)OCO2 (stereo not drawn)
[8]
  IC50: 0.35 µM
[10]
  IC50: > 10 µM

## Cc1ccnc(NC(c2ccc(C(F)(F)F)cc2)c2ccc3cccnc3c2O)c1 (stereo not drawn)
[8]
  IC50: 26.5 µM
[10]
  IC50: 2.1 µM

## COc1cc(C(c2cc3c(cc2O)OCO3)N2CCCC2)cc(OC)c1OC (stereo not drawn)
[8]
  IC50: 0.18 µM
[10]
  IC50: 24.2 µM

## COc1cccc(C(c2cc3c(cc2O)OCO3)N2CCOCC2)c1O (stereo not drawn)
[8]
  IC50: 0.9 µM
[10]
  IC50: > 10 µM

## Oc1ccc(C(c2cc3c(cc2O)OCO3)N2CCNCC2)cc1 (stereo not drawn)
[8]
  IC50: 0.68 µM
[10]
  IC50: > 30 µM

## Cc1ccnc(NC(c2cccc(F)c2)c2ccc3cccnc3c2O)c1 (stereo not drawn)
[8]
  IC50: 0.35 µM
[10]
  IC50: 9.2 µM

## CCc1ccc(C(Nc2ccccn2)c2ccc3cccnc3c2O)cc1 (stereo not drawn)
[8]
  IC50: 0.17 µM
[10]
  IC50: 9.3 µM

## COc1cccc(C(Nc2ccccn2)c2ccc3cccnc3c2O)c1 (stereo not drawn)
[8]
  IC50: 2.86 µM
[10]
  IC50: 11.9 µM

## COc1cccc(C(c2ccc3cccnc3c2O)N2CCOCC2)c1OC (stereo not drawn)
[6]
  inhibition of growth at 30 µM: 74%
[8]
  IC50: 0.39 µM
[10]
  IC50: 33 µM

## NC(=O)NC(c1ccc(O)cc1)c1cc2c(cc1O)OCO2 (stereo not drawn)
[8]
  IC50: > 40 µM
[10]
  IC50: > 10 µM
